Sampled rows, rich in hits. Any-hit rate of the full collection: about 2.2%.
Mac1 fbg enh – increases human CD11b/CD18 adhesion to fibrinogen; activation, % at 10 µM; AID 1499; P05107+P11215; 93,000 compounds, 0.07% hits; K562 CD11b/CD18 adhesion to fibrinogen, ATPlite luminescence;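 active = 10 µM primary screen giving 50% or more activity, confirmed by 40% or more on retest at that dose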
MT1-MMP txn act – MT1-MMP promoter transcription activation; HT1080 MT1-MMP promoter luciferase reporter, luminescence, overnight; stronger effect = higher value; activation factor at 10 µM; 86,000 compounds, 0.16% hits; AID 750;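 active = activation factor of at least 2 for MT1-MMP transcription at 10 µM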
SF-1 act – SF-1 (human) activation. activation, % at 10 µM. 65,000 compounds, 1.9% hits. AID 522. Q13285. CHO-K1 Gal4-SF-1 LBD luciferase reporter; % increase over DMSO SF-1-specific signal;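 active = activation above the mean activation of all tested compounds plus 3 SD, cut at about 50% in these data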
Target sequence (Q13285 whole entry, looked up, the tested form may be a part): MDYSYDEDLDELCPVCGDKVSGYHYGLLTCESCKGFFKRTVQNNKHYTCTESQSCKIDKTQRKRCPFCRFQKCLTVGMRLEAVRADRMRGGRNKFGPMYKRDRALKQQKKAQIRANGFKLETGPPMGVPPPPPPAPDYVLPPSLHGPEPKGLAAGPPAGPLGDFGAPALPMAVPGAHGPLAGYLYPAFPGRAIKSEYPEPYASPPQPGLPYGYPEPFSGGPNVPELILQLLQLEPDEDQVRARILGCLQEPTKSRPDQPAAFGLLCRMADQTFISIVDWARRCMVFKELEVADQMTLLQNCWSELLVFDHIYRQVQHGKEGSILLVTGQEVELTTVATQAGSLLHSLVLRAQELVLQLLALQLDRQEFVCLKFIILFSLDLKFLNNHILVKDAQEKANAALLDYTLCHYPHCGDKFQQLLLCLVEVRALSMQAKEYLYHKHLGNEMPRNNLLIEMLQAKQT
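Test system: CHO-K1 cells co-transfected with Gal4 DBD–human SF-1 LBD, 5xGal4 luciferase reporter. Quantity: 4,000 cells per well. Compound: 10 µM only. Incubation: compound added 1 h post-seeding, 20 h exposure at 37 °C, 5% CO2. Detection: SteadyLite luciferase luminescence. Replication: one test per compound.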
Mac1 fbg inh – inhibitors of human CD11b/CD18 binding to fibrinogen; P05107+P11215; K562 CD11b/CD18 adhesion to fibrinogen, ATPlite luminescence; Mn2+ added to activate the integrin; inhibition, % at 10 µM; 93,000 compounds, 0.54% hits; AID 1497;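 active = primary inhibition of 50% or more at 10 µM, then 40% or more on retest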
RORA act – activators of human nuclear receptor RORA; CHO-K1 Gal4-RORA LBD luciferase reporter, luminescence; percent increase over mock-subtracted basal signal; activation, % at 10 µM; 65,000 compounds, 1.5% hits;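 active = activation above the mean of all tested compounds plus 3 SD, cut at about 49% in these data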;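 note: 0% = DMSO-treated RORA cells and 100% = added signal equal to DMSO minus mock-transfected cells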
Candida biofilm – kills Candida albicans biofilms; C. albicans biofilm + clotrimazole, Alamar Blue; inhibition, % at 6 µM; 85,000 compounds, 0.14% hits; AID 834;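 active = inhibition above 20%; inactive = inhibition below 20%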;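 note: preformed 24 hr biofilms exposed to compound for 48 hr; 0% = biofilm without compound and 100% = blank killed by clotrimazole plus chlorhexidine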
* = called active by the depositor.

O=C(Nn1cnc2ccccc2c1=O)c1ccccc1Cl was read as Mac1 fbg enh -3, MT1-MMP txn act 1.3, SF-1 act 65*, Mac1 fbg inh -1 and RORA act 37.
Screening Cc1ccc(C(=O)CC(=O)c2cc(Cl)ccc2O)cc1 returned Mac1 fbg enh -7, MT1-MMP txn act 1.5, Mac1 fbg inh 65 and Candida biofilm 9.
CC1(c2ccccc2)CC(C)(C)N2C(=O)C3(C(C#N)=C(N)Oc4cc(O)ccc43)c3cccc1c32 (stereo not given) was read as Mac1 fbg enh -7, MT1-MMP txn act 1, Mac1 fbg inh 30 and Candida biofilm 5.
`COc1ccc2c(c1)[nH]c1c(=O)n(CC3CCCO3)cnc12` (stereo not given) gave Mac1 fbg enh 0, SF-1 act 51*, Mac1 fbg inh -12, RORA act 17 and Candida biofilm 2.
`C=COC(=O)CSc1nc(-c2cccs2)ccc1C#N` gave Mac1 fbg enh -2, MT1-MMP txn act 1.4, SF-1 act 69*, Mac1 fbg inh -2, RORA act 40 and Candida biofilm 5.
c1ccc(-c2nnc(-c3ccco3)o2)cc1 was read as Mac1 fbg enh 3, MT1-MMP txn act 1.7, SF-1 act 51*, Mac1 fbg inh -7, RORA act 23 and Candida biofilm 7.
`O=c1c2c3c(sc2ncn1/N=C/c1ccco1)CCCC3` gave Mac1 fbg enh -3, MT1-MMP txn act 1.1, SF-1 act 1, Mac1 fbg inh -2, RORA act 6 and Candida biofilm -5.
CCOC(=O)N1CCN(c2ccc(C(=O)c3ccccc3)cc2F)CC1 was read as Mac1 fbg enh -2, MT1-MMP txn act 1.4, SF-1 act 36, Mac1 fbg inh 15, RORA act 58* and Candida biofilm 9.
Cc1cccc(C(=O)N[C@H](C(=O)Nc2nccs2)C(C)C)c1 was read as Mac1 fbg enh -5 and Mac1 fbg inh 9.
Screening Cc1ccccc1NS(=O)(=O)c1ccc(NC(=O)c2ccco2)cc1 returned Mac1 fbg enh 1, MT1-MMP txn act 1.1, SF-1 act 0, Mac1 fbg inh -15, RORA act -11 and Candida biofilm 0.
`COC(=O)C1=C(O)/C(=C\c2ccc(O)c(OC)c2)N=C1C` gave Mac1 fbg enh -7, MT1-MMP txn act 1.2, Mac1 fbg inh -12 and Candida biofilm 2.
Screening CCn1c(C)nc2cc(C(=O)OC(C(F)(F)C(F)F)C(F)(F)C(F)F)ccc21 returned Mac1 fbg enh 8, MT1-MMP txn act 2.2*, SF-1 act -23, Mac1 fbg inh 24, RORA act -12 and Candida biofilm 8.
COC(=O)Cn1c(C(=O)N2CCCC2)cc2c1C[C@H]1CN(C(=O)c3ccccc3)[C@@](Cc3ccccc3)(C(=O)OC)[C@@H]21 was read as MT1-MMP txn act 1.1.
For O=C(NCC1CCCO1)c1ccc(N2CCCCC2)nc1 (stereo not given) the results were Mac1 fbg enh -1, MT1-MMP txn act 1.3, SF-1 act 12, Mac1 fbg inh -2, RORA act 14 and Candida biofilm 9.
`C=CCn1c(C)cc(C(=O)COC(=O)[C@@H](NC(=O)c2ccccc2Cl)C(C)C)c1C` gave Mac1 fbg enh -9 and Mac1 fbg inh 79*.
CCOC(=O)N1CCN(c2ccc(C(C)=O)cc2F)CC1 was read as Candida biofilm 7.
For CC(C)CC(=O)Nc1cc2nn(-c3ccccc3)nc2cc1Cl the results were Mac1 fbg enh -3, MT1-MMP txn act 1.6, Mac1 fbg inh 3 and Candida biofilm 53*.
For COc1ccc(Cn2c(SCc3ccccc3C)nc3cc(OC)c(OC)cc3c2=N)cc1 the results were Mac1 fbg enh 135* and Mac1 fbg inh -3.
Screening COC(=O)[C@@]1(Cc2ccc(OC)cc2)[C@H]2c3cc(C(=O)N(C)C)n(Cc4ccccc4)c3C[C@H]2CN1C(=O)c1ccccc1 returned MT1-MMP txn act 1.2.
CCc1ccc(NC(=O)C(C)OC(=O)c2cccc(S(=O)(=O)N3CCc4ccccc4C3)c2)cc1 (stereo not given) was read as Mac1 fbg enh 2 and Mac1 fbg inh 23.
For CCONC(=O)Nc1ccccc1 the results were Mac1 fbg enh 7 and Mac1 fbg inh -7.
For Cc1cc(NO)nc(-c2ccc(Br)cc2)n1 the results were Mac1 fbg enh -6, MT1-MMP txn act 1.7, SF-1 act 64*, Mac1 fbg inh 1, RORA act 59* and Candida biofilm 6.
`CC(=O)N1CCc2c(sc(NC(=O)c3ccc(S(=O)(=O)N(C)C)cc3)c2C#N)C1` gave MT1-MMP txn act 1, SF-1 act -16, RORA act -1 and Candida biofilm 13.
Screening COc1ccc(NC(=O)NCCN2C(=O)C3C4C=CC(C4)C3C2=O)cc1 (stereo not given) returned Mac1 fbg enh 2, MT1-MMP txn act 1.5, SF-1 act 30, Mac1 fbg inh -4, RORA act 66* and Candida biofilm -4.
Screening O=C(CCn1cnc2ccccc2c1=O)Nc1nc(-c2ccc(Br)cc2)cs1 returned Mac1 fbg enh 63 and Mac1 fbg inh 14.
Cc1c(C(=O)Nc2ccncc2)oc2ccccc12 was read as Mac1 fbg enh -9, MT1-MMP txn act 1.2, SF-1 act 16, Mac1 fbg inh 0, RORA act 6 and Candida biofilm 6.
Screening c1csc(-c2nnsc2-c2nc3ccccc3[nH]2)c1 returned Mac1 fbg enh 0, MT1-MMP txn act 1.3, SF-1 act 21, Mac1 fbg inh -4, RORA act 10 and Candida biofilm 9.
Screening C=CCn1c(Cc2cccs2)nnc1SC/C=C/c1ccccc1 returned Mac1 fbg enh -1, MT1-MMP txn act 1.1, Mac1 fbg inh 17 and Candida biofilm 8.
Screening O=C(NS(=O)(=O)c1ccc2c(c1)OCCO2)c1ccccc1 returned Mac1 fbg enh -6, MT1-MMP txn act 1.1, SF-1 act -15, RORA act -12 and Candida biofilm 1.
Screening O=C(NN1C(=O)c2ccccc2NC1c1ccccn1)c1ccc([N+](=O)[O-])cc1 (stereo not given) returned Mac1 fbg enh 2 and Mac1 fbg inh 15.
Screening COc1ccc(-c2ncccc2OC(=O)C23CC4CC(CC(C4)C2)C3)cc1 returned Mac1 fbg enh 10 and Mac1 fbg inh 15.
CC(=O)c1c(C)[nH]c(C(=O)NCCC2=CCCCC2)c1C was read as Mac1 fbg enh -3, MT1-MMP txn act 0.8, SF-1 act 84*, Mac1 fbg inh -8 and RORA act 69*.
COC(=O)[C@@]1(Cc2ccc(OC)cc2)[C@H]2c3cc(C(=O)N4CCCC4)n(Cc4nc5ccccc5[nH]4)c3C[C@H]2CN1C(=O)c1ccccc1 was read as MT1-MMP txn act 1.2.
For O=C(COC(=O)CNC(=O)c1ccccc1)Nc1nc(-c2ccccc2)cs1 the results were Mac1 fbg enh -4 and Mac1 fbg inh -16.
C=CCNc1oc(-c2ccc(OCC)cc2)nc1C#N was read as Mac1 fbg enh 1, MT1-MMP txn act 1.2, SF-1 act 21, Mac1 fbg inh -6, RORA act -13 and Candida biofilm -2.
